Source: PubChem BioAssay
Activity calls are given as the source filed them. Unless noted, no stated cut-off is given here; in the data, active means inhibition above about 30%; inactive means the rest.

Experiments:
[1] = SK-BR-3 cell growth inhibitors, pilot screen, 24 h, human (AID 572;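 active means viability at or below 10% of carrier control in both of two separate runs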;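 further: compound exposure lasted between 18 and 24 h rather than exactly 24 h; 100% = carrier-treated control wells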); conditions: SK-BR-3 viability, CellTiter-Glo luminescence, at 10 µM, stronger effect = lower value
[2] = HUVEC growth inhibition – cell-based, human, primary screen (AID 575;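 active means viability at or below 30% in both replicate assays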;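 further: 100% = median of untreated cell wells with 0.1% DMSO on each plate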); conditions: HUVEC proliferation, CellTiter-Glo luminescence, 72 h; at 10 µM; stronger effect = lower value
In short: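 Assay system: Primary human umbilical vein endothelial cells | Quantity: 1250 cells per well | Medium: Supplemented EBM, 2% fetal bovine serum | Detection: CellTiter-Glo luminescence measuring cellular ATP | Read-out: % viability vs DMSO wells | Plate: Collagen-coated 384-well format | Times: 72 h exposure, 37 °C, 5% CO2, 30 min RT equilibration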

[3] = growth inhibitors of H69AR lung tumor, primary screen, human, duplicate replicates (AID 580;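 active means viability at or under a set limit in both replicates, limit being median viability minus 3 SD, cut at about 48% in these data, passing the limit was not always enough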;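 further: 100% = mean luminescence of untreated wells and 0% = no signal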); conditions: H69AR lung tumor cells viability, ATP luminescence, 72 h; at 10 µM; stronger effect = lower value
[4] = reversal of MRP1-mediated doxorubicin resistance, pilot screen, H69AR cells, doxorubicin co-treatment (AID 601;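 active means viability loss from added drug above about 55%, and viability with drug at most 40%, in both replicates, limit read from the data, passing the limit was not always enough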); conditions: CellTiter-Glo, 72 h, at 10 µM; for differential viability (reversal): stronger effect = higher value
[5] = 384-well plate pilot, post-Golgi transport modulator project, inhibition of yeast transport mutant growth (AID 636; in the data active means inhibition above about 31%); conditions: absorbance 615 nm, about 18 h, stronger effect = higher value
[6] = growth suppression of yeast trafficking mutant, preliminary HTS, modulators of trafficking downstream of Golgi apparatus project, 1536-format plate, OD 615 nm (AID 637); conditions: yeast transport mutant growth, absorbance 615 nm, 18 h; stronger effect = higher value
[7] = H69AR cells + 2 uM doxorubicin, measured here: viability with 2 uM doxorubicin, stronger effect = lower value
[8] = H69AR cells, compound alone cytotoxicity

Row | Compound | viability [1] | viability [2] | viability [3] | differential viability (reversal) ([4]; H69AR cells + 2 uM doxorubicin) | viability [4, 7] [%] | viability [4, 8] [%] | inhibition [5] | inhibition [6]
1 | Cc1nnc(N(C)C(=O)Cc2ccc3c(c2)OCO3)s1 | 94% (inactive) | 92.6% (inactive) | 94.6% (inactive) | 5.27% (inactive) | 89.3 | 94.6 | 2.47% (inactive) | 8.71% (inactive)
2 | COc1ccc(S(=O)(=O)Nc2ccccc2OC)cc1C | 107% (inactive) | 93.8% (inactive) | 83.1% (inactive) | -7.08% (inactive) | 90.2 | 83.1 | 0% (inactive) | 0.82% (inactive)
3 | Cc1csc(NC(=O)c2ccoc2C)n1 | 103% (inactive) | 84.6% (inactive) | 86.3% (inactive) | -5.44% (inactive) | 91.8 | 86.3 | -4.66% (inactive) | -8.39% (inactive)
4 | CCOc1ccccc1-c1nc(-c2ccc(C)nc2OC)no1 | 123% (inactive) | 95.9% (inactive) | 81.9% (inactive) | -0.315% (inactive) | 82.2 | 81.9 | -0.78% (inactive) | 5.74% (inactive)
5 | Nc1cc(=O)[nH]c(SCC(=O)Nc2ccc(Br)cc2)n1 | 96% (inactive) | 101% (inactive) | 90.5% (inactive) | 4.49% (inactive) | 86 | 90.5 | -0.52% (inactive) | -4.1% (inactive)
6 | Cc1ccc(S(=O)(=O)NC(=O)NN2CCCCCC2)cc1 | 112% (inactive) | 81.1% (inactive) | 114% (inactive) | 14% (inactive) | 100 | 114 | -3.38% (inactive) | 4.17% (inactive)
7 | COc1ccc(S(=O)(=O)N2CCCC(C(=O)NCc3ccccn3)C2)cc1 (configuration not stated) | 146% (inactive) | 96.8% (inactive) | 95.5% (inactive) | 3.92% (inactive) | 91.6 | 95.5 | -1.43% (inactive) | -0.66% (inactive)
8 | O=C(O)CCc1ccc(-c2ccc(F)cc2)n1CCC(=O)O | 71% (inactive) | 104% (inactive) | 98.5% (inactive) | -9.11% (inactive) | 108 | 98.5 | -7.53% (inactive) | 3.45% (inactive)
9 | COc1ccc(Cl)c(NC(=O)NCCN2CCN(c3ccccc3)CC2)c1 | 102% (inactive) | 107% (inactive) | 90.4% (inactive) | 8.35% (inactive) | 82 | 90.4 | -2% (inactive) | 1.27% (inactive)
10 | COc1ccc(-c2ccc(-c3nnn(CC(C)=O)n3)cc2)cc1 | 118% (inactive) | 105% (inactive) | 76.9% (inactive) | 3.31% (inactive) | 73.6 | 76.9 | -4.16% (inactive) | -9.02% (inactive)
11 | COc1ccc(Cl)cc1NC(=O)CSc1nncn1-c1cccnc1 | 92% (inactive) | 102% (inactive) | 88.3% (inactive) | 2.01% (inactive) | 86.3 | 88.3 | -7.07% (inactive) | -3.27% (inactive)
12 | CCCCCCC(c1c(C)n(C)n(-c2ccccc2)c1=O)c1c(C)n(C)n(-c2ccccc2)c1=O | 90% (inactive) | 99.9% (inactive) | 80.8% (inactive) | 2.09% (inactive) | 78.7 | 80.8 | -3.47% (inactive) | -0.18% (inactive)
13 | COc1cc(NS(=O)(=O)c2ccc(N)cc2)nc(OC)n1 | 109% (inactive) | 80.7% (inactive) | 100% (inactive) | 11.7% (inactive) | 88.4 | 100 | 1.43% (inactive) | 3.83% (inactive)
14 | Cc1cc(=O)oc2ccc(OCC(=O)N(Cc3ccc(F)cc3)Cc3ccco3)cc12 | 91% (inactive) | 50.9% (inactive) | 72% (inactive) | 11.6% (inactive) | 60.5 | 72 | -2.47% (inactive) | -9.35% (inactive)
15 | O=C(CCn1c(=O)oc2ccccc21)N1CCCCCC1 | 112% (inactive) | 99% (inactive) | 98.3% (inactive) | 5.09% (inactive) | 93.3 | 98.3 | 0.95% (inactive) | -1.64% (inactive)
16 | O=C(NCc1ccccc1)C1CCCN(S(=O)(=O)c2cccnc2)C1 (configuration not stated) | 92% (inactive) | 95.5% (inactive) | 99% (inactive) | 6.21% (inactive) | 92.8 | 99 | -4.66% (inactive) | -3.81% (inactive)
17 | COC(=O)c1ccccc1NC(=O)COc1ccc(S(=O)(=O)N2CCCC2)cc1C | 90% (inactive) | 87.1% (inactive) | 74.4% (inactive) | 8.04% (inactive) | 66.4 | 74.4 | -3.03% (inactive) | 3.83% (inactive)

Row | Compound | viability [1] | viability [2] | viability [3] | differential viability (reversal) ([4]; H69AR cells + 2 uM doxorubicin) | viability [4, 7] [%] | viability [4, 8] [%] | inhibition [5] | inhibition [6]
18 | CCCCSc1nnc([C@H](C)NC(=O)OC(C)(C)C)o1 | 97% (inactive) | 102% (inactive) | 90.3% (inactive) | -10.7% (inactive) | 101 | 90.3 | 0.14% (inactive) | 22.6% (inactive)
19 | Cc1ccc(-c2nnc(SCC(=O)N3c4ccccc4NC(=O)C3(C)C)n2N)cc1 | 65% (inactive) | 105% (inactive) | 98% (inactive) | 6.49% (inactive) | 91.5 | 98 | -3.38% (inactive) | 0.36% (inactive)
20 | O=c1oc2cc(O)ccc2c2oc3cc(O)ccc3c12 | 108% (inactive) | 85.1% (inactive) | 99.4% (inactive) | 6.57% (inactive) | 92.8 | 99.4 | -5.19% (inactive) | 5.17% (inactive)
21 | COc1ccc2nc(S(=O)Cc3ncc(C)c(OC)c3C)[nH]c2c1 (configuration not stated) | 88% (inactive) | 71.1% (inactive) | 80.8% (inactive) | -13.3% (inactive) | 94.1 | 80.8 | -1.69% (inactive) | -2.5% (inactive)
22 | CCOC(=O)N1CCC(N(CCCOC)C(=O)Nc2ccc(CC)cc2)CC1 | 106% (inactive) | 92.7% (inactive) | 98.9% (inactive) | 13% (inactive) | 86 | 98.9 | -0.26% (inactive) | -2.3% (inactive)
23 | C=CCN(CC=C)C(=O)c1ccncc1 | 115% (inactive) | 92.8% (inactive) | 102% (inactive) | -2.84% (inactive) | 104 | 102 | 0.68% (inactive) | -4.84% (inactive)
24 | COc1ccc(-n2ncc3c(NCc4cccs4)ncnc32)cc1 | 120% (inactive) | 90.5% (inactive) | 73.3% (inactive) | 17.6% (inactive) | 55.8 | 73.3 | -6.71% (inactive) | -1.64% (inactive)
25 | O=C(NC1CCCCC1NC(=O)c1ccco1)c1ccco1 (configuration not stated) | 93% (inactive) | 94.2% (inactive) | 90% (inactive) | -4.53% (inactive) | 94.5 | 90 | 0.53% (inactive) | 3.27% (inactive)
26 | Cc1cccc(NC(=O)CCCCCN2C(=O)c3ccccc3C2=O)n1 | 92% (inactive) | 105% (inactive) | 105% (inactive) | 2.47% (inactive) | 102 | 105 | -7.12% (inactive) | 5.45% (inactive)
27 | CC(C)n1nc(C(=O)Nc2nc3ccc(S(C)(=O)=O)cc3s2)c2ccccc2c1=O | 87% (inactive) | 86.1% (inactive) | 67.8% (inactive) | -4.21% (inactive) | 72 | 67.8 | -4.86% (inactive) | 2.73% (inactive)
28 | COc1ccc(NC(=O)CSc2nc(C)cc(C(F)(F)F)n2)cc1 | 91% (inactive) | 103% (inactive) | 87.4% (inactive) | 3.33% (inactive) | 84.1 | 87.4 | -6.44% (inactive) | -4.91% (inactive)
29 | COc1ccc(NC(=O)N2CCC(c3nc(-c4cccs4)no3)CC2)cc1 | 121% (inactive) | 98.3% (inactive) | 95.6% (inactive) | 15.4% (inactive) | 80.2 | 95.6 | -2.4% (inactive) | 0.73% (inactive)
30 | COC(=O)c1ccc2c(=O)n(CC3CCCO3)c(=S)[nH]c2c1 (configuration not stated) | 84% (inactive) | 106% (inactive) | 86.2% (inactive) | 2.35% (inactive) | 83.9 | 86.2 | -8.36% (inactive) | 4.19% (inactive)
31 | Cc1nc2ncnn2c(N2CCC(C(=O)NCC3CCCO3)CC2)c1Cc1ccccc1 (configuration not stated) | 136% (inactive) | 97.1% (inactive) | 89.5% (inactive) | -6.76% (inactive) | 96.3 | 89.5 | -3.7% (inactive) | -4.55% (inactive)
32 | Cc1cccc(-n2ncc3c(NCc4cccs4)ncnc32)c1 | 64% (inactive) | 61.8% (inactive) | 66.1% (inactive) | -22.8% (inactive) | 88.9 | 66.1 | 26.2% (inactive) | 0.36% (inactive)
33 | CCO/C([O-])=N/c1c[n+](N2CCOCC2)no1 | 81% (inactive) | 95.9% (inactive) | 86.7% (inactive) | -3.3% (inactive) | 90 | 86.7 | 1.3% (inactive) | 2.33% (inactive)
34 | c1n[nH]c(SCCCCSc2ncn[nH]2)n1 | 101% (inactive) | 108% (inactive) | 108% (inactive) | 13.8% (inactive) | 93.9 | 108 | -6.71% (inactive) | 2.91% (inactive)
